Holding throughout (format): functional
Assay [1] concerns Rattus norvegicus. Description: Ex vivo induction of GST in Sprague-Dawley rat bladder at 7.5 umol/kg/day, po for 10 days measured on day 11 relative to control. The gist of the method:
(§1)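 Female Sprague-Dawley rats, 6 per group, gavaged with compound at 7.5 µmol/kg/day or soya oil for 10 days and killed on day 11. Bladder homogenized in ice-cold 0.2% Triton X-100 and cleared by centrifugation. NQO1 activity measured by the Ernster method, GST by the Habig method. Reported as treated/control mean ± SEM, ANOVA with Student-Newman-Keuls test.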

The subject of assay [2] is Rattus norvegicus. Description: Ex vivo induction of NQO1 in Sprague-Dawley rat bladder at 7.5 umol/kg/day, po for 10 days measured on day 11 relative to control. The gist of the method: as §1
The subject of assay [3] is Rattus norvegicus. Description: Ex vivo induction of NQO1 in Sprague-Dawley rat stomach at 7.5 umol/kg/day, po for 10 days measured on day 11 relative to control. In a few lines:
(§2)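 Organs taken from the same rats used for the bladder study: female Sprague-Dawley, compound at 7.5 µmol/kg/day by gavage or soya oil for 10 days, killed on day 11. GI contents rinsed out under cold water and tissues stored at −80°C. Homogenized in 0.2% Triton X-100 and centrifuged. Supernatant NQO1 activity measured by the Ernster method, expressed as treated/control.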

Assay [4] deals with Rattus norvegicus. Description: Ex vivo induction of NQO1 in Sprague-Dawley rat duodenum at 7.5 umol/kg/day, po for 10 days measured on day 11 relative to control. The gist of the method:
as §2

Assay [5] concerns Rattus norvegicus. Description: Ex vivo induction of NQO1 in Sprague-Dawley rat colon at 7.5 umol/kg/day, po for 10 days measured on day 11 relative to control. The gist of the method: as §2
Assay [6] has as its system Rattus norvegicus. Description: Ex vivo induction of NQO1 in Sprague-Dawley rat kidney at 7.5 umol/kg/day, po for 10 days measured on day 11 relative to control. The gist of the method: as §2
Assay [7] relates to Rattus norvegicus. Description: Ex vivo induction of NQO1 in Sprague-Dawley rat lung at 7.5 umol/kg/day, po for 10 days measured on day 11 relative to control. The gist of the method:
as §2

The test system of assay [8] is Rattus norvegicus. Description: Ex vivo induction of NQO1 in Sprague-Dawley rat jejunum at 7.5 umol/kg/day, po for 10 days measured on day 11 relative to control. In a few lines: as §2
The subject of assay [9] is Rattus norvegicus. Description: Ex vivo induction of NQO1 in Sprague-Dawley rat ileum at 7.5 umol/kg/day, po for 10 days measured on day 11 relative to control. In a few lines: as §2
Assay [10] concerns Rattus norvegicus. Description: Ex vivo induction of NQO1 in Sprague-Dawley rat liver at 7.5 umol/kg/day, po for 10 days measured on day 11 relative to control. The gist of the method: as §2

`Oc1ccc(-c2cc(=S)ss2)cc1`: the “fold change (FC)” value is reported as 0.95 with Rattus norvegicus [1] and 1.02 in the assay with Rattus norvegicus [2].

Turning to `S=c1ssc2c1CCC2`, the “fold change (FC)” value with Rattus norvegicus [1] is 1.68; in the assay with Rattus norvegicus [3], 3.55; in the assay on Rattus norvegicus [4], 2.82; with Rattus norvegicus [5] it was 1.28; in the assay with Rattus norvegicus [6] it was 1.87; with Rattus norvegicus [7] it was 1.26. The “fold change (FC)” value in the assay with Rattus norvegicus [2] turned out to be 3.14; in the assay with Rattus norvegicus [8] it was 1.44; in the assay on Rattus norvegicus [9], 1.36; in the assay with Rattus norvegicus [10], 1.26.

With `S=c1ssc2c1CCCCCC2`, the “fold change (FC)” value was found to be 1.11 with Rattus norvegicus [1] and 1.08 with Rattus norvegicus [2].

For the molecule `CCOC(=O)C1Cc2ssc(=S)c2C1` (stereo unspecified), the “fold change (FC)” value was 1.11 in the assay on Rattus norvegicus [1] and 1.23 with Rattus norvegicus [2].

As to `S=c1ccss1` [DITHIOLETHIONE], the “fold change (FC)” value in the assay on Rattus norvegicus [1] came out at 1.7; in the assay on Rattus norvegicus [3] it was 5.31; in the assay with Rattus norvegicus [4] it was 5.6; in the assay with Rattus norvegicus [5], 1.81; in the assay with Rattus norvegicus [6], 1.82; in the assay with Rattus norvegicus [7], 1.37. For the same molecule, the “fold change (FC)” value in the assay on Rattus norvegicus [2] is reported as 2.78; in the assay on Rattus norvegicus [8], 2.31; in the assay with Rattus norvegicus [9], 1.76; with Rattus norvegicus [10], 1.3.

For the molecule `Cc1cc(=S)ss1`, the results for the “fold change (FC)” value with Rattus norvegicus [1] and in the assay with Rattus norvegicus [2] were 1.08 and 1.23, respectively.

For `CC1Cc2ssc(=S)c2C1` (stereo unspecified), the “fold change (FC)” value was 1.31 in the assay with Rattus norvegicus [1] and 1.81 in the assay on Rattus norvegicus [2].

Regarding `Cc1cssc1=S`, the “fold change (FC)” value is listed as 1.23 in the assay with Rattus norvegicus [1] and 1.83 in the assay on Rattus norvegicus [2].

Regarding `CCOC(=O)c1cssc1=S`, the “fold change (FC)” value stood at 2.76 with Rattus norvegicus [1]; 2.15 in the assay on Rattus norvegicus [3]; 1.21 in the assay with Rattus norvegicus [4]; 0.98 in the assay on Rattus norvegicus [5]; 1.47 in the assay on Rattus norvegicus [6]; 1.21 in the assay with Rattus norvegicus [7]. For the same molecule, the “fold change (FC)” value is reported as 4.82 with Rattus norvegicus [2], 1.04 in the assay on Rattus norvegicus [8], 1.11 with Rattus norvegicus [9] and 1.04 in the assay with Rattus norvegicus [10].

`Cc1c(S)ssc1=S`: the “fold change (FC)” value in the assay with Rattus norvegicus [1] was determined as 1.08; in the assay on Rattus norvegicus [2], 1.29.

As for `S=c1ssc2c1CCCC2`, the “fold change (FC)” value is 1.05 with Rattus norvegicus [1] and 1.46 in the assay with Rattus norvegicus [2].

On to `COC(=O)C1CCc2c1ssc2=S` (stereo unspecified), for which the “fold change (FC)” value stood at 2.31 in the assay with Rattus norvegicus [1]; 1.98 in the assay with Rattus norvegicus [3]; 1.14 in the assay on Rattus norvegicus [4]; 1.07 in the assay on Rattus norvegicus [5]; 1.76 in the assay on Rattus norvegicus [6]; 1.08 in the assay with Rattus norvegicus [7]. For the same molecule, the “fold change (FC)” value is listed as 4.39 with Rattus norvegicus [2], 1.11 in the assay with Rattus norvegicus [8], 1.07 with Rattus norvegicus [9] and 1.1 in the assay on Rattus norvegicus [10].

The record behind these values is ChEMBL document CHEMBL1177701, “Synthesis, biological evaluation, and structure-activity relationships of dithiolethiones as inducers of cytoprotective phase 2 enzymes” (J Med Chem, 2010).
